{"source": "ChEMBL document CHEMBL1146494", "about": "“Anthrone and oxanthrone C-glycosides from Picramnia latifolia collected in Peru” (J Nat Prod, 2004)", "key": {"Lu1": {"system": "Lu1", "test": "Cytotoxicity against human Lu1 cells", "assay_type": "functional", "conditions": "read-out: ED50 (the source's name)"}, "LNCaP": {"system": "LNCaP", "test": "Cytotoxicity against human LNCAP cells", "assay_type": "functional", "conditions": "read-out: ED50 (the source's name)"}, "MCF7": {"system": "MCF7", "test": "Cytotoxicity against human MCF7 cells", "assay_type": "functional", "conditions": "read-out: ED50 (the source's name)"}, "[1]": {"test": "Cytotoxicity against HUVEC", "assay_type": "cell-based", "conditions": "human, HUVEC cells; read-out: ED50 (the source's name)"}, "Mus musculus [2]": {"system": "Mus musculus", "test": "Toxicity in human Lu1 cells xenografted mouse at 6.25 to 50 mg/kg, ip after 4 days", "assay_type": "organism-based", "design": "dose 6.25-50 mg/kg, route intraperitoneal", "conditions": "in vivo, 96 h", "how_it_was_run": "(§1)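 In vivo hollow fiber assay in mice. Fibers containing the cancer cells were implanted at intraperitoneal and subcutaneous sites. The compound was given i.p. at 6.25, 12.5, 25 and 50 mg/kg body weight per injection, once daily for 4 days. Readouts were growth of the fiber-borne cells at each site, plus body weight and overt toxicity over the test period.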"}, "Mus musculus [3]": {"system": "Mus musculus", "test": "Toxicity in human LNCAP cells xenografted mouse at 6.25 to 50 mg/kg, ip after 4 days", "assay_type": "organism-based", "design": "dose 6.25-50 mg/kg, route intraperitoneal", "conditions": "in vivo, 96 h", "how_it_was_run": "as §1"}, "Mus musculus [4]": {"system": "Mus musculus", "test": "Toxicity in human MCF7 cells xenografted mouse at 6.25 to 50 mg/kg, ip after 4 days", "assay_type": "organism-based", "design": "dose 6.25-50 mg/kg, route intraperitoneal", "conditions": "in vivo, 96 h", "how_it_was_run": "as §1"}}}
{"smiles": "COc1cc(O)c2c(c1)C(=O)c1c(O)cc(C)cc1C2=O", "values": [{"measurement": "EC50", "setting": "Lu1", "value": "> 5", "unit": "µg/mL"}, {"measurement": "EC50", "setting": "LNCaP", "value": "> 5", "unit": "µg/mL"}, {"measurement": "EC50", "setting": "MCF7", "value": "> 5", "unit": "µg/mL"}, {"measurement": "CC50", "setting": "[1]", "value": "> 5", "unit": "µg/mL"}]}
{"smiles": "COc1cc2ccc(=O)oc2cc1O", "note": "[SCOPOLETIN]", "values": [{"measurement": "EC50", "setting": "Lu1", "value": "> 5", "unit": "µg/mL"}, {"measurement": "EC50", "setting": "LNCaP", "value": "> 5", "unit": "µg/mL"}, {"measurement": "EC50", "setting": "MCF7", "value": "> 5", "unit": "µg/mL"}, {"measurement": "CC50", "setting": "[1]", "value": "> 5", "unit": "µg/mL"}]}
{"smiles": "CC[C@H](CC[C@@H](C)[C@H]1CC[C@H]2[C@@H]3CC=C4C[C@@H](O[C@@H]5O[C@H](CO)[C@@H](O)[C@H](O)[C@H]5O)CC[C@]4(C)[C@H]3CC[C@]12C)C(C)C", "note": "[SITOGLUSIDE]", "values": [{"measurement": "EC50", "setting": "Lu1", "value": "> 5", "unit": "µg/mL"}, {"measurement": "EC50", "setting": "LNCaP", "value": "> 5", "unit": "µg/mL"}, {"measurement": "EC50", "setting": "MCF7", "value": "> 5", "unit": "µg/mL"}, {"measurement": "CC50", "setting": "[1]", "value": "> 5", "unit": "µg/mL"}]}
{"smiles": "O=c1ccc2ccc(O)cc2o1", "note": "[UMBELLIFERONE]", "values": [{"measurement": "EC50", "setting": "Lu1", "value": "> 5", "unit": "µg/mL"}, {"measurement": "EC50", "setting": "LNCaP", "value": "> 5", "unit": "µg/mL"}, {"measurement": "EC50", "setting": "MCF7", "value": "> 5", "unit": "µg/mL"}, {"measurement": "CC50", "setting": "[1]", "value": "> 5", "unit": "µg/mL"}]}
{"smiles": "Cc1cc(O)c2c(c1)[C@@H](C[C@H]1OC[C@@H](OC(=O)c3ccccc3)[C@@H](O)[C@@H]1O)c1cccc(O)c1C2=O", "note": "[PICRAMNIOSIDE G]", "values": [{"measurement": "EC50", "setting": "Lu1", "value": "> 5", "unit": "µg/mL"}, {"measurement": "EC50", "setting": "LNCaP", "value": "> 5", "unit": "µg/mL"}, {"measurement": "EC50", "setting": "MCF7", "value": "> 5", "unit": "µg/mL"}, {"measurement": "CC50", "setting": "[1]", "value": "> 5", "unit": "µg/mL"}]}
{"smiles": "CC[C@H](CC[C@@H](C)[C@H]1CC[C@H]2[C@@H]3CC=C4C[C@@H](O)CC[C@]4(C)[C@H]3CC[C@]12C)C(C)C", "note": "[BETA-SITOSTEROL]", "values": [{"measurement": "EC50", "setting": "Lu1", "value": "> 5", "unit": "µg/mL"}, {"measurement": "EC50", "setting": "LNCaP", "value": "> 5", "unit": "µg/mL"}, {"measurement": "EC50", "setting": "MCF7", "value": "> 5", "unit": "µg/mL"}, {"measurement": "CC50", "setting": "[1]", "value": "> 5", "unit": "µg/mL"}]}
{"smiles": "Cc1cc(O)c2c(c1)C(=O)c1cccc(O)c1C2=O", "note": "[CHRYSOPHANOL]", "values": [{"measurement": "EC50", "setting": "Lu1", "value": "> 5", "unit": "µg/mL"}, {"measurement": "EC50", "setting": "LNCaP", "value": "> 5", "unit": "µg/mL"}, {"measurement": "EC50", "setting": "MCF7", "value": "> 5", "unit": "µg/mL"}, {"measurement": "CC50", "setting": "[1]", "value": "> 5", "unit": "µg/mL"}]}
{"smiles": "Cc1cc(O)c2c(c1)C(=O)c1cccc(O[C@@H]3O[C@H](CO)[C@@H](O)[C@H](O)[C@H]3O)c1C2=O", "note": "[PULMATIN]", "values": [{"measurement": "EC50", "setting": "Lu1", "value": "> 5", "unit": "µg/mL"}, {"measurement": "EC50", "setting": "LNCaP", "value": "> 5", "unit": "µg/mL"}, {"measurement": "EC50", "setting": "MCF7", "value": "> 5", "unit": "µg/mL"}, {"measurement": "CC50", "setting": "[1]", "value": "> 5", "unit": "µg/mL"}]}
{"smiles": "Cc1cc(O)c2c(c1)-c1cccc3ccc(O)c(c13)C2=O", "values": [{"measurement": "EC50", "setting": "Lu1", "value": "> 5", "unit": "µg/mL"}, {"measurement": "EC50", "setting": "LNCaP", "value": "> 5", "unit": "µg/mL"}, {"measurement": "EC50", "setting": "MCF7", "value": "> 5", "unit": "µg/mL"}, {"measurement": "CC50", "setting": "[1]", "value": "> 5", "unit": "µg/mL"}]}
{"smiles": "Cc1cc(O)c2c(c1)C(=O)c1ccc(O)c(O)c1C2=O", "values": [{"measurement": "EC50", "setting": "Lu1", "value": 3, "unit": "µg/mL"}, {"measurement": "EC50", "setting": "LNCaP", "value": 3.6, "unit": "µg/mL"}, {"measurement": "EC50", "setting": "MCF7", "value": 4.7, "unit": "µg/mL"}, {"measurement": "CC50", "setting": "[1]", "value": 5, "unit": "µg/mL"}, {"measurement": "Activity", "setting": "Mus musculus [2]", "value": "Non-toxic"}, {"measurement": "Activity", "setting": "Mus musculus [3]", "value": "Non-toxic"}, {"measurement": "Activity", "setting": "Mus musculus [4]", "value": "Non-toxic"}]}
{"smiles": "Cc1cc(O)c2c3c(cccc13)-c1cccc(O)c1C2=O", "values": [{"measurement": "EC50", "setting": "Lu1", "value": "> 5", "unit": "µg/mL"}, {"measurement": "EC50", "setting": "LNCaP", "value": "> 5", "unit": "µg/mL"}, {"measurement": "EC50", "setting": "MCF7", "value": "> 5", "unit": "µg/mL"}, {"measurement": "CC50", "setting": "[1]", "value": "> 5", "unit": "µg/mL"}]}
{"smiles": "Cc1cc(O[C@@H]2O[C@H](CO)[C@@H](O)[C@H](O)[C@H]2O)c2c(c1)C(=O)c1cccc(O)c1C2=O", "note": "[CHRYSOPHANEIN]", "values": [{"measurement": "EC50", "setting": "Lu1", "value": "> 5", "unit": "µg/mL"}, {"measurement": "EC50", "setting": "LNCaP", "value": "> 5", "unit": "µg/mL"}, {"measurement": "EC50", "setting": "MCF7", "value": "> 5", "unit": "µg/mL"}, {"measurement": "CC50", "setting": "[1]", "value": "> 5", "unit": "µg/mL"}]}
{"smiles": "Cc1cc(O)c2c(c1)[C@H](C[C@H]1OC[C@@H](OC(=O)c3ccccc3)[C@@H](O)[C@@H]1O)c1cccc(O)c1C2=O", "note": "[PICRAMNIOSIDE H]", "values": [{"measurement": "EC50", "setting": "Lu1", "value": "> 5", "unit": "µg/mL"}, {"measurement": "EC50", "setting": "LNCaP", "value": "> 5", "unit": "µg/mL"}, {"measurement": "EC50", "setting": "MCF7", "value": "> 5", "unit": "µg/mL"}, {"measurement": "CC50", "setting": "[1]", "value": "> 5", "unit": "µg/mL"}]}
